Results as given in ChEMBL document CHEMBL4354867, “Validation and Characterization of Five Distinct Novel Inhibitors of Human Cytomegalovirus” (J Med Chem, 2020).
Active and inactive are the calls of the source. The rule behind the calls is not given here.

Assays:
Human betaherpesvirus 5 [1] = test: Antiviral activity against GCV-resistant HCMV Towne infected in human HFF cells assessed as reduction in plaque formation treated with compound following viral infection and incubated for 8 to 10 days by crystal violet staining based assay; assay type: functional, organism-based; settings: Human betaherpesvirus 5, strain Towne
Human betaherpesvirus 5 [2] = test: Antiviral activity against HCMV TB40 infected in human HFF cells assessed as reduction in plaque formation treated with compound following viral infection and incubated for 8 to 10 days by crystal violet staining based assay; assay type: functional, organism-based; settings: Human betaherpesvirus 5, TB40, HFF
HFF = test: Cytotoxicity against human HFF cells assessed as reduction in cell viability incubated for 72 hrs or 10 days by MTT assay; assay type: cell-based
Summary of the method: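 MTT assay on uninfected cells exposed to compound for 72 h or 8–10 days, matching the antiviral assay durations. MTT (5 mg/mL stock in PBS) added, then 2–3 h at 37 °C. Formazan absorbance read at 560 nm.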

Human alphaherpesvirus 2 = test: Antiviral activity against HSV 2 infected in African green monkey Vero cells assessed as reduction in plaque formation incubated for 36 hrs by crystal violet staining based assay; assay type: functional, organism-based
Summary of the method: (§1)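 Plaque reduction in Vero cells: virus adsorbed 60 min, then compound added in a carboxymethylcellulose overlay. Plaques counted after 36 h by crystal violet staining.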

Human betaherpesvirus 5 [3] = test: (§2) Antiviral activity against pp28-luciferase expressing HCMV Towne infected in human HFF cells assessed as reduction in viral replication treated with compound at 24 hrs post viral infection at MOI of 1 PFU/cell and measured after 3 days by luciferase reporter gene assay; assay type: functional, organism-based; settings: strain Towne
Summary of the method: (§3)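 Time-of-addition in HFFs infected with HCMV Towne (MOI 1). Add-on: compound added at 0, 6, 24 or 48 hpi. Removal: compound added right after infection and washed out after 0, 6, 24 or 48 h. Luciferase read at 72 hpi.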

Human betaherpesvirus 5 [4] = test: Inhibition of viral protein expression in HCMV Towne infected in human HFF cells assessed as reduction in UL84 expression at 0.1 to 10 uM treated with compound following viral infection at MOI of 1 PFU/cell measured at 72 hrs post infection by Western blot analysis; assay type: functional, organism-based; settings: strain Towne
Summary of the method: (§4)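 HFFs infected with HCMV Towne (MOI 1), then treated with compound. Lysates taken at 72 hpi, equal protein loaded on 8–10% Tris-glycine SDS-PAGE and transferred to PVDF. Primary antibodies overnight at 4 °C, HRP secondary, chemiluminescent detection; β-actin as loading control.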

Human betaherpesvirus 5 [5] = test: Antiviral activity against HCMV Towne infected in human HFF cells assessed as reduction in viral DNA yields in the supernatant at 2 uM treated with compound following viral infection at MOI of 0.1 PFU/cell by US17 real time PCR analysis; assay type: functional, organism-based; settings: strain Towne
Summary of the method: (§5)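 At set time points supernatants were harvested and cells lysed for DNA. Cell-associated viral DNA and supernatant viral DNA quantified by real-time PCR targeting a 151-bp conserved US17 region.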

Human betaherpesvirus 5 [6] = test: Inhibition of viral protein expression in HCMV Towne infected in human HFF cells assessed as reduction in pp65 expression at 0.1 to 10 uM treated with compound following viral infection at MOI of 1 PFU/cell measured at 72 hrs post infection by Western blot analysis; assay type: functional, organism-based; settings: strain Towne
Summary of the method: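 Lysates taken at 72 hpi, equal protein run on SDS-PAGE and transferred to PVDF. Immunoblot for viral proteins (IE1/2, UL84, UL44, pp65) with β-actin as loading reference, chemiluminescent detection.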

Human betaherpesvirus 5 [7] = test: Antiviral activity againstpp28-luciferase expressing HCMV Towne infected in human HFF cells assessed as reduction in viral replication treated with compound following viral infection at MOI of 1 PFU/cells measured after 3 days in presence of GCV by luciferase reporter gene assay; assay type: functional, organism-based; settings: Human betaherpesvirus 5, strain Towne, 72 h
Summary of the method: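 HFFs in 96-well plates were infected with pp28-luciferase Towne HCMV, in which luciferase is driven by the UL99 late promoter, at MOI 1. A dose-response of each drug alone gave its EC₅₀. Combinations started at twice each EC₅₀ in DMEM with 4% FBS, followed by two-fold serial dilutions, and were added after infection. Luciferase was read in cell lysates at 72 hpi. The Bliss ratio is observed over expected inhibition.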

Human betaherpesvirus 5 [8] = test: (§6) Antiviral activity against pp28-luciferase harboring UL97 C607Y mutant expressing GCV-resistant HCMV Towne infected in human HFF cells assessed as reduction in viral replication at 0.5 to 3 uM treated with compound following viral infection at MOI of 0.1 PFU/cell and measured at 72 hrs post infection by luciferase reporter gene assay; assay type: functional, organism-based; settings: strain Towne
Summary of the method: (§7)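 HFFs infected with GCV-resistant pp28-luciferase Towne (MOI 0.1), then treated with a compound dilution series. Luciferase, driven by the UL99 late promoter, read in cell lysates at 72 hpi. Data are mean ± SD of triplicates from a single experiment.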

Human betaherpesvirus 5 [9] = test: Antiviral activity against HCMV Towne infected in human HFF cells assessed as reduction in plaque formation treated with compound following viral infection and incubated for 8 to 10 days by crystal violet staining based assay; assay type: functional, organism-based; settings: Human betaherpesvirus 5, strain Towne
Human alphaherpesvirus 1 = test: Antiviral activity against HSV 1 infected in African green monkey Vero cells assessed as reduction in plaque formation incubated for 36 hrs by crystal violet staining based assay; assay type: functional, organism-based; summary of the method: as §1
Human betaherpesvirus 5 [10] = test: as §2, with “immediately after” for “at 24 hrs post”, “PFU/cell followed by compound washout after 6 hrs” for “PFU/cell”; assay type: functional, strain Towne; settings: for Activity: strain Towne; summary of the method: as §3
Human gammaherpesvirus 4 = test: Antiviral activity against EBV infected in human AKATA cells assessed as reduction in IgG-induced lytic virus replication measured at 48 hrs post-lytic induction by qRT-PCR analysis; assay type: functional, organism-based
Human betaherpesvirus 5 [11] = test: Antiviral activity against HCMV Towne infected in human HFF cells assessed as reduction in viral DNA replication at 2 uM treated with compound following viral infection at MOI of 0.1 PFU/cell by US17 real time PCR analysis; assay type: functional, organism-based; settings: strain Towne; summary of the method: as §5
Human betaherpesvirus 5 [12] = test: Antiviral activity against HCMV TB40 infected in human HFF cells assessed as reduction in plaque formation at 0.1 to 3 uM treated with compound following viral infection at […] measured after 8 days by crystal violet staining analysis; assay type: functional, organism-based
Summary of the method: (§8)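 HFFs (2 × 10⁵/well) infected with HCMV TB40 at about 100 plaques/well for 90 min. Inoculum removed, then DMEM with 0.5% CMC, 4% FBS and compound added. Incubated at 37 °C; plaques stained with crystal violet and counted at 8 dpi. Experiment repeated three times; one representative shown.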

Human betaherpesvirus 5 [13] = test: Antiviral activity against HCMV Towne infected in human HFF cells assessed as reduction in plaque formation treated with compound following viral infection at MOI of 1 PFU/cell and measured at 10 days post-infection in presence of letermovir by crystal violet staining based assay; assay type: functional, organism-based; settings: Human betaherpesvirus 5, strain Towne, 240 h
Human betaherpesvirus 5 [14] = test: Inhibition of viral protein expression in HCMV Towne infected in human HFF cells assessed as reduction in IE2 expression at 0.1 to 10 uM treated with compound following viral infection at MOI of 1 PFU/cell measured at 72 hrs post infection by Western blot analysis; assay type: functional, organism-based; settings: strain Towne; summary of the method: as §4
Human betaherpesvirus 5 [15] = test: Inhibition of viral protein expression in HCMV Towne infected in human HFF cells assessed as reduction in UL44 expression at 0.1 to 10 uM treated with compound following viral infection at MOI of 1 PFU/cell measured at 72 hrs post infection by Western blot analysis; assay type: functional, organism-based; settings: strain Towne; summary of the method: as §4
[16] = Antiviral activity against Mouse Cytomegalovirus Smith (ATCC VR-1399) infected in mouse MEF cells assessed as reduction in plaque formation measured after 3 days by crystal violet staining based assay; assay type: functional, cell-based, Murine cytomegalovirus (strain Smith)
Summary of the method: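 Plaque reduction with MCMV Smith in mouse embryonic fibroblasts, with compound in a carboxymethylcellulose overlay. Assay ended at 3 days and plaques counted after crystal violet staining.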

Human betaherpesvirus 5 [17] = test: Antiviral activity against HCMV Towne infected in human HFF cells assessed as reduction in viral DNA yields in the supernatant at 5 uM treated with compound following viral infection at MOI of 0.1 PFU/cell by US17 real time PCR analysis; assay type: functional, organism-based; settings: strain Towne; summary of the method: as §5
Human betaherpesvirus 5 [18] = test: Antiviral activity against HCMV Towne infected in human HFF cells assessed as reduction in viral entry into host cell by measuring nuclear localization of pp65 at 5 uM treated with compound for 24 hrs followed by viral infection at MOI of 0.01 to 1 PFU/cell measured at 2 hrs post infection by immunofluorescence microscopy; assay type: functional, organism-based; settings: strain Towne
Summary of the method: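 HFFs on chamber slides pretreated 24 h with compound diluted in serum-free medium, then infected with HCMV Towne for 2 h. Heparin 30 μM as positive entry-block control. Cells methanol-fixed, then stained with anti-pp65 (1:50) and rhodamine anti-mouse IgG, with DAPI. Nuclear pp65 viewed by fluorescence microscopy at 40x; repeated three times.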

Human betaherpesvirus 5 [19] = test: Antiviral activity against HCMV Towne infected in human HFF cells assessed as reduction in viral DNA replication at 5 uM treated with compound following viral infection at MOI of 0.1 PFU/cell by US17 real time PCR analysis; assay type: functional, organism-based; settings: strain Towne; summary of the method: as §5
Human betaherpesvirus 5 [20] = test: Inhibition of viral protein expression in HCMV Towne infected in human HFF cells assessed as reduction in IE1 expression at 0.3 to 10 uM treated with compound following viral infection at MOI of 1 PFU/cell measured at 72 hrs post infection by Western blot analysis; assay type: functional, organism-based; settings: strain Towne; summary of the method: as §4
Human betaherpesvirus 5 [21] = test: Inhibition of viral protein expression in HCMV Towne infected in human HFF cells assessed as reduction in IE2 expression at 0.3 to 10 uM treated with compound following viral infection at MOI of 1 PFU/cell measured at 72 hrs post infection by Western blot analysis; assay type: functional, organism-based; settings: strain Towne; summary of the method: as §4
Human betaherpesvirus 5 [22] = test: Antiviral activity against HCMV TB40 infected in human HFF cells assessed as reduction in plaque formation at 0.75 to 10 uM treated with compound following viral infection at […] measured after 8 days by crystal violet staining analysis; assay type: functional, organism-based; summary of the method: as §8
Human betaherpesvirus 5 [23] = test: as §6, with “1” for “0.5”, “5” for “3”; assay type: functional, organism-based; settings: strain Towne; summary of the method: as §7
[24] = Human alphaherpesvirus 2, Vero, 36 h, read-out: EC50
[25] = Murid betaherpesvirus 1, ATCC VR-1399, MEF, 72 h, read-out: EC50
[26] = human gammaherpesvirus 4, 48 h, read-out: EC50

Row | SMILES | EC50 (Human betaherpesvirus 5 [1]) [nM] | EC50 (Human betaherpesvirus 5 [2]) [nM] | CC50 (HFF) [nM] | EC50 (Human alphaherpesvirus 2; [24]) [nM] | Activity (Human betaherpesvirus 5 [3]) | EC50 (Human betaherpesvirus 5 [7]) [nM] | EC50 (Human betaherpesvirus 5 [9]) [nM] | EC50 (Human betaherpesvirus 5 [13]) [nM] | EC50 [16, 25] [nM] | Activity (Human betaherpesvirus 5 [17]) | Activity (Human betaherpesvirus 5 [10]) | EC50 (Human gammaherpesvirus 4; [26]) [nM] | Activity (Human betaherpesvirus 5 [19]) | further results
1 | CCc1ccc(NC(=O)[C@H](Cc2c[nH]c3ccccc23)NC(=O)[C@@H]2Cc3ccccc3CN2)cc1 | 170 | 340 | 86000 | 1300 | inactive | 550 | 640 | 140 | 11700 |  |  |  |  | inhibition (Human betaherpesvirus 5 [4]): Active; Activity (Human betaherpesvirus 5 [5]): Active; inhibition (Human betaherpesvirus 5 [6]): Active; Activity (Human betaherpesvirus 5 [8]): Active; EC50 (Human alphaherpesvirus 1; Human alphaherpesvirus 1, Vero, 36 h, read-out: EC50): 1780 nM; inhibition (INH) (Human betaherpesvirus 5 [10]): 100%; EC50 (Human gammaherpesvirus 4): Not Active; Activity (Human betaherpesvirus 5 [11]): Active; Activity (Human betaherpesvirus 5 [12]): Active; inhibition (Human betaherpesvirus 5 [14]): Active; inhibition (Human betaherpesvirus 5 [15]): Active
2 | Nc1nc2c(ncn2COC(CO)CO)c(=O)[nH]1 [GANCICLOVIR] |  |  |  | 580 | inactive |  |  |  | 960 | Active | Active | 5200 | Active | Activity (Human betaherpesvirus 5 [18]): inactive
3 | CCN1CCN(CCCNC(=O)c2ccc3c(c2)sc2nc(-c4ccc(OC)cc4)cn23)CC1 | 840 | 1210 | 70900 |  | inactive | 690 | 850 | 610 |  | Active | Active | 1920 | Active | inhibition (Human betaherpesvirus 5 [20]): Active; EC50 (Human alphaherpesvirus 2; vero): Not Active; inhibition (Human betaherpesvirus 5 [21]): Active; Activity (Human betaherpesvirus 5 [22]): Active; Activity (Human betaherpesvirus 5 [23]): Active; EC50 (Human alphaherpesvirus 1; vero): Not Active; EC50 ([16]; mef): Not Active
